Source: PubChem BioAssay
Inconclusive results are not listed.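 How the source made its calls, unless noted: active means viability at or below 27.92% in each of two runs, the all-compound median minus 4 SD; inconclusive means no clear call, values can overlap the other calls; inactive means the rest.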

Key:
[1] = S. cerevisiae growth inhibition in permissive medium (OD615), pilot counter-assay for S. cerevisiae lifespan shortening project, permissive growth control (AID 705;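 active means growth inhibition above 25% in both replicates, a cutoff set 3 SD above the mean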); conditions: OD615, 24 h, at 10 µM, stronger effect = higher value
In short: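 System – S. cerevisiae with engineered DeaD lifespan system · Buffer or medium – SC raffinose/galactose permissive medium · Schedule – cells pre-grown 4 h, then 24 h compound exposure, 30 °C humidified · Technique – culture turbidity as optical density at 615 nm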

[2] = S. cerevisiae growth inhibition in restrictive medium, OD615, pilot screen, restrictive growth control, yeast lifespan reduction project (AID 706;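 active means growth inhibition above a set limit, 3 SD over mean compound inhibition, in both replicates, cut at about 43% in these data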;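 further: modified DeaD lifespan yeast strain shifted to restrictive glucose medium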); conditions: OD615, 48 h, at 10 µM, stronger effect = higher value
In short: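 Material: engineered S. cerevisiae DeaD strain / Medium: glucose-based CSMM-D restrictive medium / Compound: single dose of 10 µM compound final, 0.25% DMSO / Timing: 4 h pre-incubation, 48 h exposure at 30 °C / Technique: OD615 absorbance reading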

[3] = doxorubicin toxicity protection in MRP-1 cells – H69AR cells, CellTiter-Glo, duplicate, MRP-1 activator project, pilot screen (AID 807;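 active means viability increase at or above a cutoff of the median across tested compounds plus 3 SD, cut at about 8.5% in these data, passing the limit was not always enough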;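 further: compound pretreatment 18-22 h then 72 h combined with doxorubicin; 0% = doxorubicin alone and 100% = vehicle without doxorubicin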); conditions: H69AR viability with doxorubicin, CellTiter-Glo luminescence; at 10 µM; stronger effect = higher value
[4] = viability of HCT116 without oncogenic beta-catenin – human colon tumor cells, pilot screen (AID 823;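 active means cell viability at or below a set limit in both duplicate runs, the limit being the all-compound median minus 4 SD, cut at about 23% in these data, passing the limit was not always enough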;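 further: 0% = wells killed by 20 µM Hyamine and 100% = untreated DMSO cell wells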); conditions: HCT116 beta-catenin knockout viability, CellTiter-Glo, 60 h; at 10 µM; stronger effect = lower value
[5] = viability of PTEN-null HCT116 cells – cell-based, HCT116 clonal line, CellTiter-Glo, pilot screen (AID 824); conditions: HCT116 PTEN-deleted viability, 60 h, at 10 µM, stronger effect = lower value;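 further: 0% = 20 µM Hyamine control and 100% = vehicle cell control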
[6] = RAM pathway blockade in budding yeast – dse1pr::URA3 reporter, 5-FOA selection, pilot screen (AID 869;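 active means inhibition over a set limit, the all-compound mean plus 3 SD, in both replicate runs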;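 further: 0% = DMSO wells with no growth and 100% = 10 µM 1-NA-PP1 with full growth; RAM network block rescues cells from 5-FOA so hits raise OD615 growth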); conditions: S. cerevisiae dse1pr::URA3 5-FOA growth, OD615, 2 d; at 10 µM; stronger effect = higher value; strain carries analog-sensitive mutant Cbk1 kinase
[7] = RAM signaling pathway blockade in yeast – S. cerevisiae, Pdr1DBD-CYC8 efflux-inhibited sensitized strain, primary screen (AID 1298;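 active means RAM network inhibition above 8.4% in each of two replicates, 3 SD over the compound average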;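 further: 0% = DMSO untreated cells without growth and 100% = 10 µM 1-NA-PP1 full growth; higher means more yeast growth rescued from 5-FOA killing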); conditions: S. cerevisiae cbk1-as DSE1-URA3 strain, 5-FOA growth OD615, 2 d; at 50 µM; stronger effect = higher value

COc1ccc(C)c2sc(=NC(=O)C(C)C)n(C)c12
inactive: growth inhibition [1] -6.53% | growth inhibition [2] 2.31% | viability increase [3] -3.89% | viability [4] 90% | viability [5] 92.4% | inhibition [6] 3.1% | RAM network inhibition [7] 6.3%

NC(=O)COc1ccc(=O)n(-c2ccccc2)n1
inactive: growth inhibition [1] 2.42% | growth inhibition [2] 4.29% | viability increase [3] 0.84% | viability [4] 107% | viability [5] 105% | inhibition [6] 1.23% | RAM network inhibition [7] 1.14%

COc1cccc(-c2nc(CS(=O)CC(=O)NCc3ccc4c(c3)OCO4)c(C)o2)c1 (stereo unspecified)
inactive: growth inhibition [1] -3.78% | growth inhibition [2] 14.7% | viability increase [3] 0.74% | viability [4] 97.2% | viability [5] 101% | inhibition [6] 3% | RAM network inhibition [7] 4.76%

Cc1cc(Nc2ccc(Br)cc2F)n2nc(C)nc2n1
inactive: growth inhibition [1] -19.2% | growth inhibition [2] -14.2% | viability increase [3] -4.07% | viability [4] 88.3% | viability [5] 86% | inhibition [6] 0.87% | RAM network inhibition [7] -0.15%

N#CCCN1CCN(S(=O)(=O)c2ccc(S(=O)(=O)NCC3CCCO3)cc2)CC1 (stereo unspecified)
inactive: growth inhibition [1] -1.2% | growth inhibition [2] 5.28% | viability increase [3] 0.55% | viability [4] 105% | viability [5] 104% | inhibition [6] 0.51% | RAM network inhibition [7] -2.15%

O=S(=O)(NCCc1csc(-c2cccnc2)n1)c1cccs1
inactive: growth inhibition [1] 1.37% | growth inhibition [2] -2.33% | viability increase [3] -1.11% | viability [4] 104% | viability [5] 96.8% | inhibition [6] 1.42% | RAM network inhibition [7] 0.73%

COc1ccc(S(=O)(=O)N(CC(=O)Nc2ccc3c(c2)OCO3)c2ccccc2OC)cc1
inactive: growth inhibition [1] -20.4% | growth inhibition [2] -13.9% | viability increase [3] -5.32% | viability [4] 69% | viability [5] 79.8% | inhibition [6] 2.13% | RAM network inhibition [7] 6.05%

c1ccc(-c2noc(CSc3nnnn3-c3ccccc3)n2)cc1
inactive: growth inhibition [1] -10.7% | growth inhibition [2] 22.4% | viability increase [3] 0.25% | viability [4] 97.8% | viability [5] 94% | inhibition [6] 0.485% | RAM network inhibition [7] 3.86%

CC(=O)CCS(=O)(=O)c1ccc(C)c(C)c1
inactive: growth inhibition [1] -1.55% | growth inhibition [2] -7.75% | viability increase [3] -6.33% | viability [4] 71.6% | viability [5] 90.2% | inhibition [6] 0.885% | RAM network inhibition [7] 1.15%

CN(C)c1ccc(NC(=O)Cn2c(=O)n(Cc3ccccc3)c(=O)c3ccccc32)cc1
inactive: growth inhibition [1] -0.65% | growth inhibition [2] 1.48% | viability increase [3] 3% | viability [4] 83.2% | viability [5] 88.3% | inhibition [6] 0.52% | RAM network inhibition [7] 8.96%

COc1ccc(-n2nnc3c(=O)n(CC(=O)N4CCC(Cc5ccccc5)CC4)cnc32)cc1
inactive: growth inhibition [1] 0.065% | growth inhibition [2] -3.95% | viability increase [3] -1.03% | viability [4] 80.2% | viability [5] 80.3% | inhibition [6] 2.54% | RAM network inhibition [7] 5.24%

CC(=O)Nc1ccc(S(=O)(=O)NCCc2cc3c(C)ccc(C)c3[nH]c2=O)cc1
inactive: growth inhibition [1] -10.1% | growth inhibition [2] -6.53% | viability increase [3] -0.47% | viability [4] 98.2% | viability [5] 94.2% | inhibition [6] 1.82% | RAM network inhibition [7] 1.05%

O=C(Cn1cnc2c(nnn2-c2ccccc2)c1=O)NCCc1ccccc1
inactive: growth inhibition [1] -0.435% | growth inhibition [2] -10.4% | viability increase [3] -1.04% | viability [4] 105% | viability [5] 100% | inhibition [6] 0.75% | RAM network inhibition [7] 3.12%

CCc1cc(C(=O)Nc2ccccc2)cs1
inactive: growth inhibition [1] -8.2% | growth inhibition [2] 4.65% | viability increase [3] -0.18% | viability [4] 82.8% | viability [5] 90.9% | inhibition [6] 2.13% | RAM network inhibition [7] -2.13%

CCCC(NS(=O)(=O)c1ccc(Br)cc1)C(=O)O (stereo unspecified)
inactive: growth inhibition [1] -3.98% | growth inhibition [2] -0.42% | viability increase [3] -0.09% | viability [4] 104% | viability [5] 99.3% | inhibition [6] 0.57% | RAM network inhibition [7] 4.41%

Cc1cc(NC(=O)CSc2nnc(C)c(=O)[nH]2)no1
inactive: growth inhibition [1] -0.975% | growth inhibition [2] 1.15% | viability increase [3] 0.9% | viability [4] 112% | viability [5] 101% | inhibition [6] 2.48% | RAM network inhibition [7] 1.75%

COc1ccc2[nH]c(C)c(CCN3C(=O)C4CC=CCC4C3=O)c2c1 (stereo unspecified)
inactive: growth inhibition [1] -14.4% | growth inhibition [2] -15.3% | viability increase [3] 0.77% | viability [4] 105% | viability [5] 89.2% | inhibition [6] 0.55% | RAM network inhibition [7] 2.77%

C=CCn1c(O)c(C2=c3ccccc3=NC2=O)s/c1=N/c1nccs1
inactive: growth inhibition [1] -9.64% | growth inhibition [2] -9.09% | viability increase [3] -7.95% | viability [4] 42.1% | viability [5] 36% | inhibition [6] 0.115% | RAM network inhibition [7] 5.25%

CCC(c1ccccc1)c1nc(-c2ccccn2)no1 (stereo unspecified)
inactive: growth inhibition [1] -3.45% | growth inhibition [2] -5.84% | viability increase [3] 1.44% | viability [4] 91.8% | viability [5] 97.8% | inhibition [6] 0.495% | RAM network inhibition [7] 3.77%

CC(C)CC(/C(O)=C(\C#N)c1nc2ccccc2[nH]1)N1C(=O)c2ccccc2C1=O (stereo unspecified)
inactive: growth inhibition [1] -13.3% | growth inhibition [2] -18.9% | viability increase [3] -2.01% | viability [4] 82% | viability [5] 73.3% | inhibition [6] 3.05% | RAM network inhibition [7] 4.23%

CCS(=O)(=O)NCCc1csc(-c2cccnc2)n1
inactive: growth inhibition [1] -1.29% | growth inhibition [2] -6.54% | viability increase [3] -0.37% | viability [4] 102% | viability [5] 102% | inhibition [6] 2.48% | RAM network inhibition [7] 6.14%

COc1ccc(NC(=O)C2CCN(S(=O)(=O)c3cccnc3)CC2)cc1Cl
inactive: growth inhibition [1] -8.66% | growth inhibition [2] -13.1% | viability increase [3] -3.56% | viability [4] 97.3% | viability [5] 100% | inhibition [6] 1.77% | RAM network inhibition [7] 2.55%

O=C(O)CCNc1cc2ccccc2cc1C(=O)O
inactive: growth inhibition [1] -15.4% | growth inhibition [2] -3.88% | viability increase [3] -1.49% | viability [4] 97.3% | viability [5] 96.5% | inhibition [6] 1.59% | RAM network inhibition [7] -0.37%

CC(C)n1c(SCCCc2ccccc2)nc2c1c(=O)[nH]c(=O)n2C
inactive: growth inhibition [1] -6.04% | growth inhibition [2] 4.52% | viability increase [3] -0.9% | viability [4] 92.2% | viability [5] 87.5% | inhibition [6] 1.95% | RAM network inhibition [7] 8.85%

O=C(CN1C(=O)C2C3C=CC(C3)C2C1=O)Nc1ccc2nccnc2c1 (stereo unspecified)
inactive: growth inhibition [1] 7.15% | growth inhibition [2] -1.04% | viability increase [3] -1.76% | viability [4] 105% | viability [5] 95.2% | inhibition [6] 2.29% | RAM network inhibition [7] 0.31%

Cc1ccc(S(=O)(=O)N2CCN(C(=O)CSc3nnc(C)s3)C2)cc1
inactive: growth inhibition [1] -14.3% | growth inhibition [2] -10.7% | viability increase [3] -1.75% | viability [4] 91.9% | viability [5] 87.3% | inhibition [6] 1.31% | RAM network inhibition [7] -0.22%

OCCN1CCN(Cc2cc(Br)cc(Br)c2O)CC1
inactive: growth inhibition [1] -18.3% | growth inhibition [2] -14% | viability increase [3] -2.23% | viability [4] 92.6% | viability [5] 96.3% | inhibition [6] 2.87% | RAM network inhibition [7] -0.43%

Cn1c(C(=O)NCc2cccs2)cc2c(=O)n(C)c3ccccc3c21
inactive: growth inhibition [1] -0.025% | growth inhibition [2] -1.79% | viability increase [3] -3.65% | viability [4] 98.9% | viability [5] 98.1% | inhibition [6] 2.62% | RAM network inhibition [7] 1.75%

O=C(O)C1C2C=CC(C2)C1C(=O)NCCc1cccc(Cl)c1 (stereo unspecified)
inactive: growth inhibition [1] -2.6% | growth inhibition [2] 3.11% | viability increase [3] -1.41% | viability [4] 104% | viability [5] 94.7% | inhibition [6] 0.045% | RAM network inhibition [7] 2.92%

CCn1c(=NC(=O)CN2C(=O)CCC2=O)sc2c(OC)ccc(OC)c21
inactive: growth inhibition [1] -5.83% | growth inhibition [2] -14.7% | viability increase [3] -2.94% | viability [4] 87.4% | viability [5] 96% | inhibition [6] 2.75% | RAM network inhibition [7] 6.17%

O=C(CSc1ccc2nnc(-c3ccccn3)n2n1)NCc1ccc2c(c1)OCO2
inactive: growth inhibition [1] -0.545% | growth inhibition [2] 21.4% | viability increase [3] -3.68% | viability [4] 91.6% | viability [5] 91.7% | inhibition [6] 2.51% | RAM network inhibition [7] 1.66%

CC1=CS/C(=C(/C#N)C(=O)N2CCCCC2)N1c1ccccc1
inactive: growth inhibition [1] -0.66% | growth inhibition [2] -8.34% | viability increase [3] -1.48% | viability [4] 97.3% | viability [5] 95.8% | inhibition [6] 0.425% | RAM network inhibition [7] 2.37%

C=CCSC1=N/C(=C\c2ccc3c(c2)OCO3)C(=O)S1
inactive: growth inhibition [1] -6.71% | growth inhibition [2] -9.09% | viability increase [3] -5.28% | viability [4] 103% | viability [5] 96.7% | inhibition [6] 4.59% | RAM network inhibition [7] 7.07%
